≈ marks a conversion by molar mass, not a printed value.
Tests used:
[1] = Ratio of EC50 for human HepG2 cells to EC50 for Plasmodium falciparum K1 infected in human erythrocytes
[2] = Dissociation constant, pKa of the compound; format: physicochemical
[3] = Ratio of EC50 for human HepG2 cells to EC50 for Plasmodium falciparum 3D7 infected in human erythrocytes
[4] = Permeability of the compound at pH 7.4 after 30 mins by PAMPA; format: ADME; conditions: read-out: permeability
Method in brief: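 PAMPA at pH 7.4. A 10 mM DMSO stock is diluted into system solution buffer; its UV spectrum serves as reference. Membrane painted with GIT lipid, acceptor chamber holds acceptor solution buffer. Sandwich stirred for 30 min, aqueous boundary layer set to 40. Donor and acceptor UV spectra read at 250–500 nm. Permeability coefficient from the AUCs of reference, donor and acceptor. Single experiment in triplicate.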

Plasmodium falciparum [5] = assay: Ratio of EC50 for chloroquine-resistant Plasmodium falciparum K1 infected in human erythrocytes to EC50 for chloroquine-sensitive Plasmodium falciparum 3D7 infected in human erythrocytes; format: functional
HepG2 = assay: Cytotoxicity against human HepG2 cells assessed as intracellular ATP level after 72 hrs by Celltiter-Glo luminescent assay; format: cell-based; conditions: HepG2, 72 h
Plasmodium falciparum [6] = assay: Antimalarial activity against chloroquine-resistant Plasmodium falciparum K1 infected in human erythrocytes assessed as reduction in parasitemia after 72 hrs by spectrophotometry; format: functional, organism-based; conditions: K1, 72 h
Plasmodium falciparum [7] = assay: Antimalarial activity against chloroquine-sensitive Plasmodium falciparum 3D7 infected in human erythrocytes assessed as reduction in parasitemia after 72 hrs by spectrophotometry; format: functional, organism-based; conditions: 3D7, 72 h
[8] = Solubility of the compound at pH 7.4 after 18 hrs by UV spectroscopic analysis; format: physicochemical; conditions: buffer
Method in brief: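 Kinetic solubility. A 10 mM stock is diluted 1:100 into PBS pH 7.4 and incubated 18 h at room temperature, then filtered; the filtrate is mixed 1:1 with 1-propanol. UV spectrum (250–500 nm) compared by AUC with a 1-propanol/PBS reference. Single experiment in triplicate.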

Structure (SMILES): COc1ccc(F)cc1CNCCCNc1ccnc2cc(-c3ccc(F)cc3)ccc12
- Ratio EC50 [1]: 7.9
- pKa [2]: 9.47
- Ratio EC50 [3]: 44
- Papp at 0.5 h [4]: 2370 nm/s
- Ratio EC50 (Plasmodium falciparum [5]): 5.5
- EC50 (HepG2): 0.77 µM
- EC50 (Plasmodium falciparum [6]): 0.097 µM
- EC50 (Plasmodium falciparum [7]): 0.018 µM
- solubility at 18 h [8]: 32 µM (≈ 13.9 µg/mL)

Structure (SMILES): Cc1cc(C)cc(Cc2ccc3c(NCCCNCc4ccco4)ccnc3c2)c1
- Ratio EC50 [1]: 9.2
- pKa [2]: 9.47
- Ratio EC50 [3]: 712.1
- Papp at 0.5 h [4]: 230 nm/s
- Ratio EC50 (Plasmodium falciparum [5]): 77
- EC50 (HepG2): 6.27 µM
- EC50 (Plasmodium falciparum [6]): 0.678 µM
- EC50 (Plasmodium falciparum [7]): 0.009 µM
- solubility at 18 h [8]: 4.2 µM (≈ 1.68 µg/mL)

Structure (SMILES): COc1ccc(F)cc1CNCCCNc1ccnc2cc(CC3CCCCC3)ccc12
- Ratio EC50 [1]: 2.7
- pKa [2]: 9.47
- Ratio EC50 [3]: 13.3
- Papp at 0.5 h [4]: 230 nm/s
- Ratio EC50 (Plasmodium falciparum [5]): 5
- EC50 (HepG2): 1.83 µM
- EC50 (Plasmodium falciparum [6]): 0.687 µM
- EC50 (Plasmodium falciparum [7]): 0.138 µM
- solubility at 18 h [8]: 4.2 µM (≈ 1.83 µg/mL)

Structure (SMILES): COc1cccc(Oc2ccc3c(NCCCNCc4ccc5c(c4)OCO5)ccnc3c2)c1
- Ratio EC50 [1]: 24
- pKa [2]: 9.28
- Ratio EC50 [3]: 1178
- Papp at 0.5 h [4]: 3170 nm/s
- Ratio EC50 (Plasmodium falciparum [5]): 50
- EC50 (HepG2): 14.1 µM
- EC50 (Plasmodium falciparum [6]): 0.6 µM
- EC50 (Plasmodium falciparum [7]): 0.012 µM
- solubility at 18 h [8]: 14.5 µM (≈ 6.63 µg/mL)

Structure (SMILES): CCC(CC)c1ccc2c(NCCCNCc3ccco3)ccnc2c1
- Ratio EC50 [1]: 1.6
- pKa [2]: 9.47
- Ratio EC50 [3]: 78.7
- Papp at 0.5 h [4]: 230 nm/s
- Ratio EC50 (Plasmodium falciparum [5]): 50.1
- EC50 (HepG2): 6.76 µM
- EC50 (Plasmodium falciparum [6]): 4.3 µM
- EC50 (Plasmodium falciparum [7]): 0.086 µM
- solubility at 18 h [8]: 4.2 µM (≈ 1.48 µg/mL)

Structure (SMILES): COc1ccc(F)cc1CNCCCNc1ccnc2cc(Oc3ccccc3OC)ccc12
- Ratio EC50 [1]: 7
- pKa [2]: 9.28
- Ratio EC50 [3]: 293
- Papp at 0.5 h [4]: 3170 nm/s
- Ratio EC50 (Plasmodium falciparum [5]): 44
- EC50 (HepG2): 6.4 µM
- EC50 (Plasmodium falciparum [6]): 0.96 µM
- EC50 (Plasmodium falciparum [7]): 0.022 µM
- solubility at 18 h [8]: 14.5 µM (≈ 6.69 µg/mL)

Structure (SMILES): Clc1ccc(Oc2ccc3c(NCCCNCc4ccc5c(c4)OCO5)ccnc3c2)cc1
- Ratio EC50 [1]: 22
- pKa [2]: 9.28
- Ratio EC50 [3]: 189
- Papp at 0.5 h [4]: 3170 nm/s
- Ratio EC50 (Plasmodium falciparum [5]): 8.4
- EC50 (HepG2): 7.2 µM
- EC50 (Plasmodium falciparum [6]): 0.32 µM
- EC50 (Plasmodium falciparum [7]): 0.038 µM
- solubility at 18 h [8]: 14.5 µM (≈ 6.7 µg/mL)

Structure (SMILES): FC(F)(F)c1ccc(-c2ccc3c(NCCCNCc4ccc5c(c4)OCO5)ccnc3c2)cc1
- Ratio EC50 [1]: 19.2
- pKa [2]: 9.47
- Ratio EC50 [3]: 74.5
- Papp at 0.5 h [4]: 2370 nm/s
- Ratio EC50 (Plasmodium falciparum [5]): 3.9
- EC50 (HepG2): 1.89 µM
- EC50 (Plasmodium falciparum [6]): 0.098 µM
- EC50 (Plasmodium falciparum [7]): 0.025 µM
- solubility at 18 h [8]: 32 µM (≈ 15.3 µg/mL)

Structure (SMILES): COc1cccc(CNCCCNc2ccnc3cc(-c4ccc(C(C)(C)C)cc4)ccc23)c1O
- Ratio EC50 [1]: 1.7
- pKa [2]: 9.47
- Ratio EC50 [3]: 2.8
- Papp at 0.5 h [4]: 2370 nm/s
- Ratio EC50 (Plasmodium falciparum [5]): 1.7
- EC50 (HepG2): 0.69 µM
- EC50 (Plasmodium falciparum [6]): 0.418 µM
- EC50 (Plasmodium falciparum [7]): 0.251 µM
- solubility at 18 h [8]: 32 µM (≈ 15 µg/mL)

Structure (SMILES): COc1cccc(CNCCCNc2ccnc3cc(Oc4ccccc4)ccc23)c1O
- Ratio EC50 [1]: 4
- pKa [2]: 9.28
- Ratio EC50 [3]: 450
- Papp at 0.5 h [4]: 3170 nm/s
- Ratio EC50 (Plasmodium falciparum [5]): 122
- EC50 (HepG2): 6.8 µM
- EC50 (Plasmodium falciparum [6]): 1.84 µM
- EC50 (Plasmodium falciparum [7]): 0.015 µM
- solubility at 18 h [8]: 14.5 µM (≈ 6.23 µg/mL)

Structure (SMILES): COc1cccc(CNCCCNc2ccnc3cc(Cc4cc(C)cc(C)c4)ccc23)c1O
- Ratio EC50 [1]: 2
- pKa [2]: 9.47
- Ratio EC50 [3]: 315.8
- Papp at 0.5 h [4]: 230 nm/s
- Ratio EC50 (Plasmodium falciparum [5]): 160
- EC50 (HepG2): 2.68 µM
- EC50 (Plasmodium falciparum [6]): 1.36 µM
- EC50 (Plasmodium falciparum [7]): 0.009 µM
- solubility at 18 h [8]: 4.2 µM (≈ 1.91 µg/mL)

Structure (SMILES): Fc1ccc(Cc2ccc3c(NCCCNCc4ccco4)ccnc3c2)c(Cl)c1
- Ratio EC50 [1]: 4.7
- pKa [2]: 9.47
- Ratio EC50 [3]: 290.8
- Papp at 0.5 h [4]: 230 nm/s
- Ratio EC50 (Plasmodium falciparum [5]): 62.1
- EC50 (HepG2): 5.73 µM
- EC50 (Plasmodium falciparum [6]): 1.22 µM
- EC50 (Plasmodium falciparum [7]): 0.02 µM
- solubility at 18 h [8]: 4.2 µM (≈ 1.78 µg/mL)

Structure (SMILES): N#Cc1ccc(Cc2ccc3c(NCCCNCc4ccco4)ccnc3c2)cc1
- Ratio EC50 [1]: 20.7
- pKa [2]: 9.47
- Ratio EC50 [3]: 201.9
- Papp at 0.5 h [4]: 230 nm/s
- Ratio EC50 (Plasmodium falciparum [5]): 9.7
- EC50 (HepG2): 7.91 µM
- EC50 (Plasmodium falciparum [6]): 0.382 µM
- EC50 (Plasmodium falciparum [7]): 0.039 µM
- solubility at 18 h [8]: 4.2 µM (≈ 1.67 µg/mL)

Structure (SMILES): COc1cccc(CNCCCNc2ccnc3cc(Cc4cccc(C(F)(F)F)c4)ccc23)c1O
- Ratio EC50 [1]: 0.8
- pKa [2]: 9.47
- Ratio EC50 [3]: 69
- Papp at 0.5 h [4]: 230 nm/s
- Ratio EC50 (Plasmodium falciparum [5]): 87.9
- EC50 (HepG2): 1.72 µM
- EC50 (Plasmodium falciparum [6]): 2.19 µM
- EC50 (Plasmodium falciparum [7]): 0.025 µM
- solubility at 18 h [8]: 4.2 µM (≈ 2.08 µg/mL)

Structure (SMILES): COc1ccc(F)cc1CNCCCNc1ccnc2cc(-c3cccc4ccccc34)ccc12
- Ratio EC50 [1]: 15.5
- pKa [2]: 9.47
- Ratio EC50 [3]: 13.9
- Papp at 0.5 h [4]: 2370 nm/s
- Ratio EC50 (Plasmodium falciparum [5]): 0.9
- EC50 (HepG2): 16 µM
- EC50 (Plasmodium falciparum [6]): 1.03 µM
- EC50 (Plasmodium falciparum [7]): 1.15 µM
- solubility at 18 h [8]: 32 µM (≈ 14.9 µg/mL)

Structure (SMILES): CCC(CC)c1ccc2c(NCCCNCc3cc(F)ccc3OC)ccnc2c1
- Ratio EC50 [1]: 4.1
- pKa [2]: 9.47
- Ratio EC50 [3]: 194.9
- Papp at 0.5 h [4]: 230 nm/s
- Ratio EC50 (Plasmodium falciparum [5]): 48
- EC50 (HepG2): 7.86 µM
- EC50 (Plasmodium falciparum [6]): 1.93 µM
- EC50 (Plasmodium falciparum [7]): 0.04 µM
- solubility at 18 h [8]: 4.2 µM (≈ 1.72 µg/mL)

Structure (SMILES): Fc1ccc(Oc2ccc3c(NCCCNCc4ccco4)ccnc3c2)cc1
- Ratio EC50 [1]: 167
- pKa [2]: 9.28
- Ratio EC50 [3]: 611
- Papp at 0.5 h [4]: 3170 nm/s
- Ratio EC50 (Plasmodium falciparum [5]): 3.6
- EC50 (HepG2): 16 µM
- EC50 (Plasmodium falciparum [6]): 0.096 µM
- EC50 (Plasmodium falciparum [7]): 0.026 µM
- solubility at 18 h [8]: 14.5 µM (≈ 5.68 µg/mL)

Structure (SMILES): COc1ccc(F)cc1CNCCCNc1ccnc2cc(-c3cc(C(F)(F)F)cc(C(F)(F)F)c3)ccc12
- Ratio EC50 [1]: 1.1
- pKa [2]: 9.47
- Ratio EC50 [3]: 9.4
- Papp at 0.5 h [4]: 2370 nm/s
- Ratio EC50 (Plasmodium falciparum [5]): 8.8
- EC50 (HepG2): 0.87 µM
- EC50 (Plasmodium falciparum [6]): 0.812 µM
- EC50 (Plasmodium falciparum [7]): 0.092 µM
- solubility at 18 h [8]: 32 µM (≈ 17.6 µg/mL)

Structure (SMILES): c1ccc(-c2ccc3c(NCCCNCc4ccco4)ccnc3c2)cc1
- Ratio EC50 [1]: 46.4
- pKa [2]: 9.47
- Ratio EC50 [3]: 291.6
- Papp at 0.5 h [4]: 2370 nm/s
- Ratio EC50 (Plasmodium falciparum [5]): 6.3
- EC50 (HepG2): 5.92 µM
- EC50 (Plasmodium falciparum [6]): 0.128 µM
- EC50 (Plasmodium falciparum [7]): 0.02 µM
- solubility at 18 h [8]: 32 µM (≈ 11.4 µg/mL)

Structure (SMILES): COc1ccc(F)cc1CNCCCNc1ccnc2cc(Cc3ccc(F)cc3)ccc12
- Ratio EC50 [1]: 6.1
- pKa [2]: 9.47
- Ratio EC50 [3]: 47.1
- Papp at 0.5 h [4]: 230 nm/s
- Ratio EC50 (Plasmodium falciparum [5]): 7.8
- EC50 (HepG2): 3.53 µM
- EC50 (Plasmodium falciparum [6]): 0.58 µM
- EC50 (Plasmodium falciparum [7]): 0.075 µM
- solubility at 18 h [8]: 4.2 µM (≈ 1.88 µg/mL)

Structure (SMILES): COc1cccc(CNCCCNc2ccnc3cc(Oc4ccc(F)cc4)ccc23)c1O
- Ratio EC50 [1]: 4
- pKa [2]: 9.28
- Ratio EC50 [3]: 990
- Papp at 0.5 h [4]: 3170 nm/s
- Ratio EC50 (Plasmodium falciparum [5]): 282.2
- EC50 (HepG2): 11 µM
- EC50 (Plasmodium falciparum [6]): 3.13 µM
- EC50 (Plasmodium falciparum [7]): 0.011 µM
- solubility at 18 h [8]: 14.5 µM (≈ 6.49 µg/mL)
